pEC50: −log10 of the molar value. Activity calls are given as the source filed them. The rule behind the calls is not given here.
tested on: not listed separately; assay: Selectivity index, ratio of EC50 for cytotoxicity against human HepG2 cells to antiplasmodial activity against chloroquine-resistant Plasmodium falciparum Dd2; format: toxicity, cell-based; details: read-out: Ratio EC50

Row | Compound | selectivity ratio
1 | CN1CCN(CCCCNc2cc(/C=C/c3ccncc3)nc3ccc(Cl)cc23)CC1 | 251
2 | Fc1ccc(/C=C/c2cc(NCCN3CCOCC3)c3cc(Cl)ccc3n2)cc1 | 711
3 | CN(C)CCNc1cc(/C=C/c2ccccc2F)nc2ccc(Cl)cc12 | 186

tested on: Plasmodium falciparum; assay: Antiplasmodial activity against chloroquine-resistant Plasmodium falciparum Dd2 infected in human erythrocytes assessed as reduction in microbial growth after 72 hrs by SYBR green I staining based fluorescence assay; format: functional, organism-based; details: Dd2, Erythrocyte
Procedure, shortened: (§1)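 SYBR Green I assay: twofold serial dilutions on P. falciparum cultures at 1% parasitemia, 1% hematocrit, 37 °C, 5% CO₂, 72 h, max 0.1% DMSO. DMSO and CQ as growth and inhibition controls. Plates frozen at −80 °C, thawed, lysed in Tris/saponin/EDTA/Triton buffer with 0.01% SYBR Green I, 1 h dark at room temperature. Fluorescence read at 485 ex/530 em. EC50 by nonlinear dose–response fit.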

Row | Compound | pEC50
4 | Fc1ccc(/C=C/c2cc(NCCN3CCCC3)c3cc(Cl)ccc3n2)cc1 | 7.03
5 | Clc1ccc2nc(/C=C/c3ccncc3)cc(Nc3ccc(N4CCCCC4)cc3)c2c1 | 6.10
6 | COc1ccc2nc(/C=C/c3ccc(F)cc3)cc(NCCN(C)C)c2c1 | 7.48
7 | COc1ccc2nc(/C=C/c3cccnc3)cc(NCCN(C)C)c2c1 | 7.15
8 | Clc1ccc2nc(-c3ccccc3)cc(NCCCCN3CCOCC3)c2c1 | 6.37
9 | CN(C)CCNc1cc(/C=C/c2ccccc2)nc2ccc(Cl)cc12 | 7.65
10 | FC(F)(F)c1ccccc1/C=C/c1cc(NCCCCN2CCOCC2)c2cc(Cl)ccc2n1 | 6.98
11 | FC(F)(F)c1ccc(/C=C/c2cc(NCCCN3CCOCC3)c3cc(Cl)ccc3n2)cc1 | 7.07
12 | COc1ccc2nc(/C=C/c3ccco3)cc(NCCN(C)C)c2c1 | 7.05
13 | Fc1ccc(/C=C/C=C/c2cc(NCCCCN3CCOCC3)c3cc(Cl)ccc3n2)cc1 | 7.02
14 | CN(C)CCNc1cc(CCc2ccncc2)nc2ccc(Cl)cc12 | 6.59
15 | CN(C)CCNc1cc(/C=C/c2cncnc2)nc2ccc(Cl)cc12 | 6.81
16 | COc1cc(/C=C/c2cc(NCCN(C)C)c3cc(F)ccc3n2)cc(OC)c1OC | 7.41
17 | COc1ccc2nc(/C=C/c3cc(OC)c(OC)c(OC)c3)cc(NCCN(C)C)c2c1 | 7.13
18 | CN1CCN(CCCCNc2cc(/C=C/c3ccc(F)cc3)nc3ccc(Cl)cc23)CC1 | 7.37
19 | FC(F)(F)c1cc(/C=C/c2cc(NCCCCN3CCOCC3)c3cc(Cl)ccc3n2)cc(C(F)(F)F)c1 | 6.97
20 | CN(C)CCNc1cc(/C=C/c2nccs2)nc2ccc(Cl)cc12 | 6.62
21 | Clc1ccc2nc(/C=C/c3ccncc3)cc(NCCN3CCCC3)c2c1 | 7.17
22 | Fc1ccc(/C=C/c2cc(NCCCCN3CCOCC3)c3cc(Cl)ccc3n2)nc1 | 7.14
23 | CN(C)CCNc1cc(/C=C/c2ccccn2)nc2ccc(Cl)cc12 | 7.17
24 | CN(C)CCNc1cc(/C=C/c2ccc(F)cc2)nc2ccccc12 | 7.59
25 | Fc1cccnc1/C=C/c1cc(NCCCCN2CCOCC2)c2cc(Cl)ccc2n1 | 6.71

Row | Compound | pEC50
26 | CN(C)CCNc1cc(/C=C/c2cccs2)nc2ccc(Cl)cc12 | 7.53
27 | Clc1ccc2nc(-c3ccncc3)cc(NCCCCN3CCOCC3)c2c1 | 6.10
28 | Cc1cc(NCCN(C)C)c2cc(Cl)ccc2n1 | 6.14
29 | COc1ccc(/C=C/c2cc(NCCN(C)C)c3cc(OC)ccc3n2)cc1 | 7.36
30 | CN(C)CCCCNc1cc(/C=C/c2ccc(F)cc2)nc2ccc(Cl)cc12 | 7.29
31 | Fc1cc(F)c(/C=C/c2cc(NCCCCN3CCOCC3)c3cc(Cl)ccc3n2)cc1F | 6.71
32 | N#Cc1ccc(/C=C/c2cc(N3CCOCC3)c3cc(Cl)ccc3n2)cc1 | 6.00
33 | Fc1cnccc1/C=C/c1cc(NCCCCN2CCOCC2)c2cc(Cl)ccc2n1 | 7.10
34 | COc1cc(/C=C/c2cc(NCCN(C)C)c3cc(Cl)ccc3n2)cc(OC)c1OC | 7.35
35 | Fc1ccc(/C=C/c2cc(NCCCN3CCOCC3)c3cc(Cl)ccc3n2)cc1 | 7.39
36 | COc1ccc2nc(/C=C/c3ccccc3)cc(NCCN(C)C)c2c1 | 7.39
37 | COc1ccc2nc(C)cc(NCCN(C)C)c2c1 | 5.26
38 | Clc1ccc2nc(/C=C/c3ccncc3)cc(N3CCOCC3)c2c1 | 5.44
39 | CN(C)CCNc1cc(/C=C/c2ccco2)nc2ccc(F)cc12 | 7.08
40 | CN(C)CCCCNc1cc(/C=C/c2ccccc2)nc2ccc(Cl)cc12 | 7.17
41 | CN(C)CCNc1cc(/C=C/c2ccc([N+](=O)[O-])cc2)nc2ccc(F)cc12 | 7.51
42 | FC(F)(F)Oc1ccc(/C=C/c2cc(NCCCCN3CCOCC3)c3cc(Cl)ccc3n2)cc1 | 7.25
43 | COc1ccc2nc(/C=C/c3ccccn3)cc(NCCN(C)C)c2c1 | 5.99
44 | CN(C)CCNc1cc(/C=C/c2ccccc2)nc2ccccc12 | 7.09
45 | CN1CCN(CCCCNc2cc(/C=C/c3ccncc3)nc3ccc(Cl)cc23)CC1 | 7.48
46 | Fc1ccc(/C=C/c2cc(NCCN3CCOCC3)c3cc(Cl)ccc3n2)cc1 | 7.62
47 | CN(C)CCNc1cc(/C=C/c2ccccc2F)nc2ccc(Cl)cc12 | 7.59

tested on: not listed separately; assay: Resistant index, ratio of EC50 for antiplasmodial activity against chloroquine-resistant Plasmodium falciparum Dd2 to antiplasmodial activity against chloroquine-sensitive Plasmodium falciparum 3D7; format: functional; details: not given

Row | Compound | Ratio EC50
48 | CN(C)CCNc1cc(/C=C/c2cncnc2)nc2ccc(Cl)cc12 | > 1.3
49 | COc1ccc2nc(/C=C/c3cc(OC)c(OC)c(OC)c3)cc(NCCN(C)C)c2c1 | > 1.3
50 | COc1ccc2nc(/C=C/c3ccccc3)cc(NCCN(C)C)c2c1 | > 1.3
51 | CN1CCN(CCCCNc2cc(/C=C/c3ccncc3)nc3ccc(Cl)cc23)CC1 | 0.9
52 | Fc1ccc(/C=C/c2cc(NCCN3CCOCC3)c3cc(Cl)ccc3n2)cc1 | 0.6
53 | CN(C)CCNc1cc(/C=C/c2ccccc2F)nc2ccc(Cl)cc12 | 0.5

tested on: Plasmodium falciparum; assay: Antiplasmodial activity against chloroquine-sensitive Plasmodium falciparum 3D7 infected in human erythrocytes assessed as reduction in microbial growth after 72 hrs by SYBR green I staining based fluorescence assay; format: functional, organism-based; details: 3D7, Erythrocyte; procedure, shortened: as §1

Row | Compound | pEC50
54 | Clc1ccc2nc(/C=C/c3ccncc3)cc(Nc3ccc(N4CCCCC4)cc3)c2c1 | 6.81
55 | CN1CCN(CCCCNc2cc(/C=C/c3ccncc3)nc3ccc(Cl)cc23)CC1 | 7.44
56 | Fc1ccc(/C=C/c2cc(NCCN3CCOCC3)c3cc(Cl)ccc3n2)cc1 | 7.38
57 | CN(C)CCNc1cc(/C=C/c2ccccc2F)nc2ccc(Cl)cc12 | 7.25

same assay, conditions: Erythrocyte

Row | Compound | Activity
58 | COc1ccc2nc(/C=C/c3cc(OC)c(OC)c(OC)c3)cc(NCCN(C)C)c2c1 | Active
59 | Fc1cccnc1/C=C/c1cc(NCCCCN2CCOCC2)c2cc(Cl)ccc2n1 | Active
60 | Fc1cc(F)c(/C=C/c2cc(NCCCCN3CCOCC3)c3cc(Cl)ccc3n2)cc1F | Active
61 | COc1ccc2nc(/C=C/c3ccccc3)cc(NCCN(C)C)c2c1 | Active

tested on: HepG2; assay: Cytotoxicity against human HepG2 cells assessed as reduction in cell viability after 48 hrs by MTS assay; format: cell-based; details: HepG2, 48 h
Procedure, shortened: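 HepG2 cells were seeded at 2250 per well and grown 24 h at 37 °C, 5% CO₂. Serial dilutions starting at 25 μM were added for a further 48 h. MTS was then added for 3 h at 37 °C and absorbance read at 490 nm. EC₅₀ came from nonlinear dose–response fits.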

Row | Compound | pEC50
62 | CN1CCN(CCCCNc2cc(/C=C/c3ccncc3)nc3ccc(Cl)cc23)CC1 | 5.08
63 | Fc1ccc(/C=C/c2cc(NCCN3CCOCC3)c3cc(Cl)ccc3n2)cc1 | 4.76
64 | CN(C)CCNc1cc(/C=C/c2ccccc2F)nc2ccc(Cl)cc12 | 5.32
